Measured values taken from ChEMBL document CHEMBL1914453, “1,1-Diarylalkenes as anticancer agents: dual inhibitors of tubulin polymerization and phosphodiesterase 4” (Bioorg Med Chem, 2011).

Assays:
[1] = test system: HCT-116; assay: Cytotoxicity against human HCT116 cells assessed as reduction of [3H]thymidine incorporation after 72 hrs by scintillation counting; assay type: functional, cell-based
Method in brief: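 HCT-116 cells were seeded 24 h before compound and treated with serial dilutions in triplicate for 72 h at 37 °C. [³H]thymidine (1 µCi per well) was added for the last 6 h, and incorporation was read by scintillation counting. IC50 came from nonlinear sigmoidal regression (top 100%, bottom 0%, variable slope). Values are means of at least three independent determinations, with SEM from the individual IC50s.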

[2] = molecular target: Phosphodiesterase 4 (Homo sapiens, UniProt P27815+Q08499+Q07343+Q08493); assay: Inhibition of human PDE4 expressed in U937 cells using [3H]cAMP as substrate after 30 mins; conditions: u-937
Method in brief: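 PDE4 was purified from U937 human monocytic cells by gel filtration. Reactions ran in 50 mM Tris–HCl pH 7.5 with 5 mM MgCl₂, 1 µM cAMP and 10 nM [³H]-cAMP for 30 min at 30 °C. They were stopped by boiling, treated with snake venom (1 mg/ml) and separated on ion-exchange resin. Substrate consumption stayed below 15%. IC50 values are means of at least three determinations, with SEM.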

[3] = test system: PBMC; assay: Inhibition of LPS-induced TNFalpha production in human PBMC preincubated 1 hr prior to LPS stimulation measured after 18 to 20 hrs by ELISA; assay type: functional, cell-based
Method in brief: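 PBMC were isolated by Ficoll-Hypaque density centrifugation and plated at 2 × 10⁵ cells in triplicate. Compounds in DMSO (0.25% final) were added 1 h before stimulation with LPS from S. abortus equi at 1 ng/ml. After 18–20 h at 37 °C in 5% CO₂, supernatant TNF-α was measured by ELISA. IC50 values are means of at least three determinations.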

[4] = test system: Plasma; assay: Stability in human plasma assessed as formation of (E/Z)-3-(3-Ethoxy-4-methoxyphenyl)-3-(3-hydroxy-4- methoxyphenyl)acrylonitrile […] by LC-MS/MS analysis; assay type: ADME, cell-free; conditions: 20 min
[5] = Inhibition of tubulin polymerization at 5 uM after 60 mins by spectrophotometry
[6] = Inhibition of tubulin polymerization at 10 uM after 60 mins by spectrophotometry

Row | IC50 [2] [nM] | Stability [4] | inhibition [5] [%] | inhibition [6] [%] | SMILES | IC50 [1] [nM] | IC50 [3] [nM]
1 | 70 |  |  |  | CCOc1cc(C(=CC#N)c2ccc(OC)c(OCC)c2)ccc1OC | 440 | 48
2 | 49 | Unstable |  |  | CCOc1cc(C(=CC#N)c2ccc(OC)c(OC(=O)CN)c2)ccc1OC.Cl | 19 | 58
3 | 590 |  |  |  | CC=C(c1ccc(OC)c(N)c1)c1ccc(OC)c(OCC)c1 | 110 | 2800
4 | > 10000 |  |  |  | COc1cc(OC)cc(C(=Cc2ccccc2)c2ccc(OC)c(O)c2)c1 | > 10000 | > 10000
5 | 2000 |  |  |  | CCC=C(c1cc(OC)cc(OC)c1)c1ccc(OC)c(OC)c1 | > 10000 | > 10000
6 | 730 |  |  |  | COc1cc(OC)cc(/C(=C/C#N)c2ccc(OC)c(OC)c2)c1 | 110 | 650
7 | 120 | Unstable |  |  | CCOc1cc(C(=CC#N)c2ccc(OC)c(OC(=O)[C@@H](N)C(C)C)c2)ccc1OC.Cl | 22 | 67
8 | 2400 |  | 77 |  | COc1cc(OC)cc(C(=CC#N)c2ccc(OC)c(O)c2)c1 | 2.5 | 1.2
9 | 150 |  |  |  | COc1cc(OC)cc(/C(=C\C#N)c2ccc(OC)c(OC)c2)c1 | 11 | 93
10 | 680 |  |  |  | C=C(c1ccc(OC)c(N)c1)c1ccc(OC)c(OCC)c1 | 38 | 380
11 | 3400 |  | 67 | 88 | COc1cccc(C(=CC#N)c2cc(OC)cc(OC)c2)c1 | 15 | 290
12 | 160 |  |  |  | COc1cccc(C(=CC#N)c2ccc(OC)c(OC)c2)c1 | 310 | 660
13 | 110 |  |  |  | CCOc1cc(C(=CC#N)c2cccc(OC)c2)ccc1OC | 450 | 230
14 | 1800 |  |  |  | COc1ccc(C(=CC#N)c2cc(OC)c(OC)c(OC)c2)cc1OC | 41 | 540
15 | 380 |  |  |  | C=C(c1ccc(OC)c(O)c1)c1ccc(OC)c(OCC)c1 | 36 | 29
16 | 1500 |  |  |  | CC=C(c1cc(OC)cc(OC)c1)c1ccc(OC)c(OC)c1 | 480 | 2600
17 | 70 |  |  |  | CCOc1cc(C(=CC#N)c2ccc(OC)c(-n3cccc3)c2)ccc1OC | 49 | 67
18 | 52 |  |  |  | CCOc1cc(C(=CC#N)c2ccc(N(C)C)cc2)ccc1OC | 31 | 130
19 | 9800 |  | 76 |  | COc1cc(OC)cc(C(=CC#N)c2ccc(OC)c(N)c2)c1 | 1.4 | 11
20 | 3800 |  |  |  | COc1ccc(C(=CC#N)c2cc(OC)cc(OC)c2)cc1 | 1.2 | 440
21 | 1900 |  |  |  | COc1cc(OC)cc(C(=CC#N)c2ccccc2)c1 | 970 | 2400
22 | 190 |  |  |  | COc1ccc(C(=CC#N)c2ccc(OC)c(OC)c2)cc1 | 24 | 350
23 | 6700 |  |  |  | COc1cc(OC)cc(C(=CC(N)=O)c2ccc(OC)c(OC)c2)c1 | > 10000 | 5500

Row | IC50 [2] [nM] | Stability [4] | inhibition [5] [%] | inhibition [6] [%] | SMILES | IC50 [1] [nM] | IC50 [3] [nM]
24 | 350 |  | 65 | 84 | COc1cc(OC)cc(C(=CC#N)c2ccc(OC)c(OC)c2)c1 | 18 | 270
25 | 69 | Unstable |  |  | CCOc1cc(C(=CC#N)c2ccc(OC)c(OC(=O)[C@H](C)N)c2)ccc1OC.Cl | 17 | 57
26 | 82 |  |  |  | CCOc1cc(C(=CC#N)c2ccc(OC)c(C)c2)ccc1OC | 87 | 100
27 | > 10000 |  |  |  | C=C(c1cc(OC)cc(OC)c1)c1ccc(OC)c(N)c1 | 13 | 330
28 | 310 |  |  |  | COc1ccc(C(=CC#N)c2ccc(OC)c(OC)c2)cc1OC | 140 | 600
29 | 200 |  |  |  | CCOc1cc(C(=CC#N)c2ccc(S(C)(=O)=O)cc2)ccc1OC | > 10000 | 130
30 | 1300 |  |  |  | COC(=O)C=C(c1cc(OC)cc(OC)c1)c1ccc(OC)c(OC)c1 | > 10000 | 5400
31 | > 10000 |  |  |  | COc1ccc(C(=CC#N)c2cc(OC)c(OC)c(OC)c2)cc1N | 1.8 | 200
32 | 3600 |  |  |  | COC=C(c1cc(OC)cc(OC)c1)c1ccc(OC)c(OC)c1 | > 10000 | 6300
33 | 83 |  |  |  | CCOc1cc(C(=CC#N)c2ccc(OC)c(OC)c2)ccc1OC | 200 | 180
34 | > 10000 |  |  |  | C=C(c1cc(OC)cc(OC)c1)c1ccc(OC)c(O)c1 | 21 | 3000
35 | 140 |  |  |  | COc1cc(OC)cc(C(=CC(C)=O)c2ccc(OC)c(OC)c2)c1 | > 10000 | 750
36 | > 10000 |  |  |  | COc1cc(OC)cc(C(=CCCN(C)C)c2ccc(OC)c(OC)c2)c1 | > 10000 | > 10000
37 | 70 |  |  |  | CCOc1cc(C(=CC#N)c2ccc(OC)c(F)c2)ccc1OC | 130 | 31
38 | > 10000 |  |  |  | CC=C(c1cc(OC)cc(OC)c1)c1ccc(OC)c(O)c1 | 30 | 150
39 | 3500 |  |  |  | C#CC=C(c1cc(OC)cc(OC)c1)c1ccc(OC)c(OC)c1 | > 10000 | 7200
40 | 91 |  |  |  | CCOc1cc(C(=CC#N)c2ccc(OC)c(O)c2)ccc1OC | 15 | 44
41 | 2200 |  |  |  | C=C(c1cc(OC)cc(OC)c1)c1ccc(OC)c(OC)c1 | > 10000 | 4800
42 | 360 |  |  |  | CCOc1cc(C(=C(F)F)c2ccc(OC)c(O)c2)ccc1OC | 74 | 54
43 | 2400 |  |  |  | COc1cc(C(=CC#N)c2cc(OC)c(OC)c(OC)c2)cc(OC)c1OC | > 10000 | 870
44 | > 10000 |  |  |  | COc1cc(OC)cc(C(=CC(=O)O)c2ccc(OC)c(OC)c2)c1 | > 10000 | > 10000
45 | 41 |  |  |  | CCOc1cc(C(=CC#N)c2ccc(NC)cc2)ccc1OC | 55 | 140
46 | > 10000 |  | 46 | 74 | COc1cc(OC)cc(C(=CC#N)c2ccc(OC)c(NC(C)=O)c2)c1 | 92 | 66

Row | SMILES | IC50 [2] [nM] | Stability [4] | inhibition [5] [%] | inhibition [6] [%] | IC50 [1] [nM] | IC50 [3] [nM]
47 | COc1ccc(/C=C\c2cc(OC)c(OC)c(OC)c2)cc1O [COMBRETASTATIN A4] | > 10000 |  | 88 |  | 0.74 | 11
48 | CCOc1cc(C(=CC#N)c2ccc(OC)c(OC(=O)N(C)C)c2)ccc1OC | 120 |  |  |  | > 10000 | 240
